Source: ChEMBL document CHEMBL4007441, “Novel Design of Heptad Amphiphiles To Enhance Cell Selectivity, Salt Resistance, Antibiofilm Properties and Their Membrane-Disruptive Mechanism” (J Med Chem, 2017)
≈ marks a conversion by molar mass, not a printed value.

Key:
[1] = test system: Staphylococcus aureus; assay: Antibacterial activity against Staphylococcus aureus ATCC 29213 after 18 hrs by broth microdilution method; format: functional
Summary of the method: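 Broth microdilution. Exponential-phase bacteria grown in MHB at 37 °C, diluted to about 1 × 10^6 CFU/mL in MHB and mixed 1:1 with two-fold dilutions of peptide. MIC is the lowest concentration with no visible turbidity after 18 h at 37 °C. Controls were uninoculated broth and peptide-free culture. At least three repeats, duplicates each.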

[2] = test system: Pseudomonas aeruginosa; assay: Antibacterial activity against Pseudomonas aeruginosa ATCC 27853 after 18 hrs by broth microdilution method; format: functional
Summary of the method: (§1)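 Broth microdilution in Mueller-Hinton broth. Exponential-phase bacteria (37 °C, 220 rpm shaking) were diluted to about 1 × 10^6 CFU/mL and mixed 1:1 with two-fold serial peptide dilutions. MIC is the lowest concentration with no visible turbidity after 18 h at 37 °C. Controls were uninoculated MHB and untreated culture. Run at least three times, two replicates each.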

[3] = test system: Pseudomonas aeruginosa; assay: Antibacterial activity against Pseudomonas aeruginosa CICC 10419 after 18 hrs by broth microdilution method; format: functional; summary of the method: as §1
[4] = test system: Pseudomonas aeruginosa; assay: Antibacterial activity against Pseudomonas aeruginosa CICC 21625 after 18 hrs by broth microdilution method; format: functional; summary of the method: as §1
[5] = test system: Pseudomonas aeruginosa; assay: Antibacterial activity against Pseudomonas aeruginosa CICC 21630 after 18 hrs by broth microdilution method; format: functional; summary of the method: as §1
[6] = test system: Pseudomonas aeruginosa; assay: Antibacterial activity against ciprofloxacin-resistant Pseudomonas aeruginosa 11411 after 18 hrs by broth microdilution method; format: functional
Summary of the method: (§2)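 Broth microdilution in Mueller-Hinton broth. Exponential-phase bacteria (37 °C, 220 rpm shaking) were diluted to about 1 × 10^6 CFU/mL and mixed 1:1 with two-fold serial peptide dilutions. Controls were uninoculated MHB and untreated culture. Run at least three times, two replicates each.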

[7] = test system: Pseudomonas aeruginosa; assay: Antibacterial activity against gentamicin-resistant Pseudomonas aeruginosa 11421 after 18 hrs by broth microdilution method; format: functional; settings: Pseudomonas aeruginosa, 11421, 18 h; summary of the method: as §2
[8] = test system: Pseudomonas aeruginosa; assay: Antibacterial activity against ceftazidime-resistant Pseudomonas aeruginosa 11431 after 18 hrs by broth microdilution method; format: functional; summary of the method: as §1
[9] = test system: Pseudomonas aeruginosa; assay: Antibacterial activity against Pseudomonas aeruginosa 21328 clinical isolate after 18 hrs by broth microdilution method; format: functional; settings: Pseudomonas aeruginosa, 21328, 18 h
[10] = test system: Pseudomonas aeruginosa; assay: Antibacterial activity against Pseudomonas aeruginosa 25349 clinical isolate after 18 hrs by broth microdilution method; format: functional
[11] = test system: Pseudomonas aeruginosa; assay: Antibacterial activity against Pseudomonas aeruginosa 26305 clinical isolate after 18 hrs by broth microdilution method; format: functional
[12] = test system: RAW264.7; assay: Cytotoxicity in mouse RAW264.7 cells after 24 hrs by MTT assay; format: cell-based; settings: raw264.7, 24 h
[13] = test system: Escherichia coli; assay: microbe, parasite or virus in culture; settings: ATCC 25922, 18 h
[14] = test system: Pseudomonas aeruginosa; assay: Drug uptake in Pseudomonas aeruginosa ATCC 27853 treated with FITC-labeled compound at MIC after 30 mins by confocal fluorescence microscopy; format: ADME; settings: 0.5 h
Summary of the method: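 Cells were pelleted at 5,000 g for 5 min, washed three times in PBS, smeared and imaged by confocal microscopy with 488 nm excitation.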

[15] = test system: Lipopolysaccharide (LPS); assay: Binding affinity to Pseudomonas aeruginosa ATCC 27853 LPS by SPR spectroscopic analysis
Summary of the method: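 Biacore SPR. Peptides were amine-coupled to CM5 chips at 20 µg/mL in 10 mM acetate pH 6.0, giving about 1300 RU. LPS at 3.125–12.5 µg/mL in 20 mM Tris/100 mM NaCl pH 7.4 was flowed at 10 µL/min. Surfaces were regenerated with 50 mM NaOH plus 0.05% SDS. Three independent runs.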

[16] = test system: Pseudomonas aeruginosa; assay: Antibacterial activity against Pseudomonas aeruginosa ATCC 27853 assessed as induction of outer membrane permeabilization by measuring NPN uptake by spectrofluorophotometric analysis; format: functional
Summary of the method: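 Exponential-phase cells were washed in HEPES pH 7.4 with 5 mM glucose and diluted to about 10^5 CFU/mL. NPN was added at 10 µM final, then peptide at varying concentrations. Fluorescence (ex 350/em 420 nm) was followed to plateau. Values are % NPN uptake relative to polymyxin B at 10 mg/L (100%). Three experiments, duplicates.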

[17] = test system: Pseudomonas aeruginosa; assay: Antibacterial activity against Pseudomonas aeruginosa ATCC 27853 assessed as induction of cytoplasmic membrane depolarization after 90 min incubation under dark condition by diSC3-5 dye-based fluorescence analysis; format: functional
Summary of the method: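 Exponential-phase cells were washed three times in 5 mM HEPES (pH 7.4). diSC3-5 (0.4 µM final) and KCl (0.1 M final) were added, then the cells were incubated 90 min at 37 °C in the dark. Peptide at a range of concentrations was added and fluorescence followed at ex 622/em 670 nm. Three independent experiments, duplicates each.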

[18] = test system: Pseudomonas aeruginosa; assay: Antibacterial activity against Pseudomonas aeruginosa ATCC 27853 assessed as induction of membrane integrity disruption at MIC after 15 mins by PI-staining based flow cytometry (reference value: 4.7%)
[19] = Pseudomonas aeruginosa, 11411, 18 h
[20] = Pseudomonas aeruginosa, 11431, 18 h
[21] = Pseudomonas aeruginosa, 25349, 18 h
[22] = Pseudomonas aeruginosa, 26305, 18 h

Compound | MIC ([1]; ATCC 29213, 18 h) [µg/mL] | MIC ([2]; ATCC 27853, 18 h) [µg/mL] | MIC ([3]; CICC 10419, 18 h) [µg/mL] | MIC ([4]; CICC 21625, 18 h) [µg/mL] | MIC ([5]; CICC 21630, 18 h) [µg/mL] | MIC [6, 19] [µg/mL] | MIC [7] [µg/mL] | MIC [8, 20] [µg/mL] | MIC [9] [µg/mL] | MIC [10, 21] [µg/mL] | MIC [11, 22] [µg/mL] | CC10 [12] [µg/mL] | MIC [13] [µg/mL] | Activity [16] | also measured
CC(C)(O/N=C(\C(=O)N[C@@H]1C(=O)N2C(C(=O)[O-])=C(C[n+]3ccccc3)CS[C@H]12)c1csc(N)n1)C(=O)O [CEFTAZIDIME] | 16 (≈ 29.3 µM) | 2 (≈ 3.66 µM) | 32 (≈ 58.5 µM) | 32 (≈ 58.5 µM) | 8 (≈ 14.6 µM) | 32 (≈ 58.5 µM) | 32 (≈ 58.5 µM) | 256 (≈ 468 µM) | 256 (≈ 468 µM) | 64 (≈ 117 µM) | 128 (≈ 234 µM) | > 256 | 2 (≈ 3.66 µM) |  | 
O=C(O)c1cn(C2CC2)c2cc(N3CCNCC3)c(F)cc2c1=O [CIPROFLOXACIN] | 4 (≈ 12.1 µM) | 4 (≈ 12.1 µM) |  |  | 16 (≈ 48.3 µM) |  | 16 (≈ 48.3 µM) |  |  |  |  |  |  |  | 
CC[C@H](C)[C@H](NC(=O)CN)C(=O)NCC(=O)N[C@@H](C)C(=O)N[C@H](C(=O)N[C@@H](CC(C)C)C(=O)N[C@@H](CCCCN)C(=O)N[C@H](C(=O)N[C@@H](CC(C)C)C(=O)N[C@H](C(=O)N[C@H](C(=O)NCC(=O)N[C@@H](CC(C)C)C(=O)N1CCC[C@H]1C(=O)N[C@@H](C)C(=O)N[C@@H](CC(C)C)C(=O)N[C@H](C(=O)N[C@@H](CO)C(=O)N[C@@H](Cc1c[nH]c2ccccc12)C(=O)N[C@H](C(=O)N[C@@H](CCCCN)C(=O)N[C@@H](CCCNC(=N)N)C(=O)N[C@@H](CCCCN)C(=O)N[C@@H](CCCNC(=N)N)C(=O)N[C@@H](CCC(N)=O)C(=O)N[C@@H](CCC(N)=O)C(N)=O)[C@@H](C)CC)[C@@H](C)CC)[C@@H](C)O)[C@@H](C)O)C(C)C)C(C)C [MELITTIN] |  |  |  |  |  |  |  |  |  |  |  | 0.5 (≈ 0.176 µM) |  |  | Drug uptake [14]: Active; Activity [15]: Dose-dependent effect
GENTAMICIN [listing 1 of 2 here] |  |  |  |  |  |  |  |  |  |  |  | > 256 |  |  | 
GENTAMICIN [listing 2 of 2 here] |  |  |  |  |  |  |  |  |  |  |  |  |  |  | MIC [1]: 1 µg/mL; MIC [2]: 2 µg/mL; MIC [3]: 16 µg/mL; MIC [4]: 32 µg/mL; MIC [5]: 8 µg/mL; MIC [6]: 32 µg/mL; MIC [8]: 8 µg/mL; MIC [10]: 4 µg/mL; MIC [11]: 2 µg/mL
H-ARRARRRWRRRARRA-NH2 | 64 | 128 | 256 | 256 | 256 | 256 | 256 | 256 | 256 | 32 | 256 | > 256 | 64 | Dose-dependent effect | 
H-FRRFRRRWRRRFRRF-NH2 | 16 | 8 | 256 | 256 | 32 | 256 | 256 | 16 | 256 | 8 | 64 | 256 | 8 | Dose-dependent effect | 
H-LRRLRRRLRRLRRRWRRRLRRLRRRLRRL-OH | 16 | 8 | 4 | 8 | 4 | 8 | 16 | 8 | 8 | 8 | 16 | 128 | 8 | Dose-dependent effect | 
H-LRRLRRRWLRRLRRR-NH2 | 64 | 32 | 256 | 64 | 32 | 128 | 256 | 64 | 128 | 32 | 64 | > 256 | > 128 | Dose-dependent effect | Activity [17]: Dose-dependent effect; Activity [18]: 57%
H-LRRLRRRWRRRLRRL-NH2 | 16 | 16 | 32 | 16 | 16 | 32 | 32 | 16 | 32 | 8 | 32 | 256 | 16 | Dose-dependent effect | Activity [17]: Dose-dependent effect; Activity [18]: 93%
H-WRRWRRRWRRRWRRW-NH2 | 16 | 4 | 256 | 256 | 16 | 256 | 256 | 8 | 256 | 32 | 32 | 128 | 32 | Dose-dependent effect | 
